The subject of data set [1] is ARPE-19. Briefly: Cytoprotective activity against H2O2-induced toxicity in human ARPE19 cells pretreated for 5 hrs followed by H2O2 addition after 19 hrs by CellTiter-blue assay. Type of data set: functional, cell-based. Summed up: (§1)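 ARPE-19 human retinal pigment epithelial cells pre-incubated 5 h with a range of compound concentrations, then given H2O2 at 200 μM. Viability read 19 h after peroxide addition by CellTiter Blue. Expressed as percent of untreated control (100%).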

Data set [2] concerns ARPE-19. Briefly: Cytotoxicity against human ARPE19 cells assessed as reduction in cell viability up to 100 uM after 72 hrs by CellTiter-blue assay. Type of data set: cell-based. To be noted: arpe-19, 72 h. Summed up:
(§2)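 Inherent toxicity tested on ARPE-19 cells. Compounds at concentrations up to 100 μM for 72 h. Viability read by CellTiter Blue assay.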

A short description of data set [3]: Stability of the compound in minimal essential medium assessed as compound hydrolysis at 100 uM at pH 7.4 up to 24 hrs by UV-Vis spectrophotometric analysis. Summed up: (§3)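 Compound at 100 μM dissolved in PBS pH 7.4 or in minimal essential medium. UV-Vis spectra of freshly prepared and 24-h aged solutions kept at ambient temperature were compared.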
Data set [4] in a line: Drug metabolism in phosphate buffered saline at pH 7.4 assessed as formation of salicylaldehyde by measuring retention time at 100 uM after 24 hrs in presence of H2O2 by LC-MS analysis. As to conditions: buffer, pH 7.4, 24 h. Type of data set: physicochemical.
Data set [5] in a line: Drug metabolism in phosphate buffered saline at pH 7.4 assessed as equilibrium hydrolysis constant measured at 1 min interval for 20 mins by UV-vis spectrophotometric method. Type of data set: physicochemical. As to conditions: buffer, pH 7.4, 20 min.
The nature of data set [6]: Drug metabolism in D2O/5% DMSO-d6 assessed as formation of aldehyde proton of salicylaldehyde at 500 uM after 1 hr by 1H-NMR spectroscopic analysis. The class given is physicochemical.
Data set [7] in a line: Stability of the compound in minimal essential medium assessed as compound hydrolysis at 100 uM at pH 7.4 within 20 mins by UV-Vis spectrophotometric analysis.
Data set [8] is described as follows: Stability of the compound in Britton-Robinson buffer at pH 2 assessed as parent compound remaining at 100 uM by UV-vis spectrometric analysis. To be noted: read-out: Stability. Type of data set: physicochemical.
Data set [9] is described as follows: Stability of the compound in Britton-Robinson buffer at pH 12 assessed as parent compound remaining at 100 uM by UV-vis spectrometric analysis. To be noted: read-out: Stability. The class given is physicochemical.
Data set [10] in a line: Drug metabolism in DMSO-d6 assessed as formation of pinacol boronic ester form of BSIH at 10 mM by 1H-NMR spectroscopic analysis. The class given is physicochemical. As to conditions: 10000 µM.
Data set [11] can be described thus: Stability of the compound in Britton-Robinson buffer at pH 6 assessed as parent compound remaining at 100 uM by UV-vis spectrometric analysis. The class given is physicochemical. As to conditions: read-out: Stability.
Data set [12] in a line: Stability of the compound in phosphate buffered saline at pH 7.4 assessed as compound hydrolysis at 100 uM within 20 mins by UV-Vis spectrophotometric analysis. As to conditions: buffer, pH 7.4, 20 min. The class given is physicochemical.
The nature of data set [13]: Drug metabolism in DMSO-d6 assessed as formation of hydrazone proton at 10 mM by 1H-NMR spectroscopic analysis. Type of data set: physicochemical. As to conditions: 10000 µM.
The nature of data set [14]: Drug metabolism in phosphate buffered saline at pH 7.4 assessed as formation of isoniazid by measuring elution time at 100 uM after 24 hrs in presence of H2O2 by LC-MS analysis. The class given is physicochemical. As to conditions: buffer, pH 7.4, 24 h.
Data set [15] can be described thus: Stability of the compound in aqueous solvent assessed as parent compound remaining at 100 uM after 24 hrs in presence of H2O2 by 1H-NMR spectrometric method. The class given is physicochemical. As to conditions: aqueous solvent with H2O2; read-out: Stability.
A short description of data set [16]: Stability of the compound in phosphate buffered saline at pH 7.4 assessed as compound hydrolysis at 100 uM up to 24 hrs by UV-Vis spectrophotometric analysis. Type of data set: physicochemical. As to conditions: buffer, pH 7.4, 24 h. Summed up:
as §3

A short description of data set [17]: Stability of the compound in Britton-Robinson buffer at pH 10 assessed as parent compound remaining at 100 uM by UV-vis spectrometric analysis. Type of data set: physicochemical. As to conditions: read-out: Stability.
Data set [18] is described as follows: Drug metabolism in D2O/5% DMSO-d6 assessed as formation of hydrazone proton at 500 uM after 1 hr by 1H-NMR spectroscopic analysis. Type of data set: physicochemical.
Data set [19] in a line: Stability of the compound in Britton-Robinson buffer at pH 4 assessed as parent compound remaining at 100 uM by UV-vis spectrometric analysis. Type of data set: physicochemical. To be noted: read-out: Stability.
Data set [20] is described as follows: Drug metabolism in D2O/5% DMSO-d6 assessed as pinacol dissociation by measuring formation of boronic acid form of BASIH at 500 uM after 1 hr by 1H-NMR spectroscopic analysis. Type of data set: physicochemical.
The nature of data set [21]: Stability of the compound in Britton-Robinson buffer at pH 8 assessed as parent compound remaining at 100 uM by UV-vis spectrometric analysis. The class given is physicochemical. As to conditions: read-out: Stability.
Data set [22] can be described thus: Stability of the compound in D2O/5% DMSO-d6 assessed as parent compound remaining at 500 uM after 1 hr by 1H-NMR spectroscopic analysis. Type of data set: physicochemical. To be noted: read-out: Stability.
Data set [23] is described as follows: Drug metabolism in phosphate buffered saline at pH 7.4 assessed as formation of SIH by measuring elution time at 100 uM after 24 hrs in presence of H2O2 by LC-MS analysis. Type of data set: physicochemical. To be noted: buffer, pH 7.4, 24 h.
Data set [24] can be described thus: Stability of the compound in phosphate buffered saline assessed as parent compound remaining at 100 uM at pH 7.4 after 20 mins by UV-vis spectrophotometric analysis. Type of data set: physicochemical. To be noted: read-out: Stability.
Data set [25] in a line: Stability of the compound in phosphate buffered saline assessed as parent compound remaining at 500 uM at pH 7.4 after 20 mins by UV-vis spectrophotometric analysis. The class given is physicochemical. To be noted: read-out: Stability.
Data set [26] is described as follows: Drug level treated with BSIH assessed as metabolite formation at 500 uM after 24 hrs in presence of H2O2 by 1H-NMR spectroscopic analysis.
Data set [27] in a line: Drug level treated with BSIH in DMSO assessed as metabolite formation at 100 uM at pH 7.4 after overnight incubation in presence of H2O2 by UV-vis spectrometric analysis.
Data set [28] can be described thus: Stability of the compound in phosphate buffered saline at pH 7.4 assessed as compound hydrolysis at 100 uM after 24 hrs by UV-Vis spectrophotometric analysis. Type of data set: physicochemical. As to conditions: buffer, pH 7.4, 24 h. Summed up:
as §3

Data set [29] concerns ARPE-19. Briefly: Cytotoxicity against human ARPE19 cells assessed as reduction in cell viability at 100 uM after 72 hrs by CellTiter-blue assay relative to control. As to conditions: arpe-19, 72 h. The class given is cell-based. Summed up:
as §2

Data set [30] is described as follows: Stability of the compound in minimal essential medium assessed as compound hydrolysis at 100 uM at pH 7.4 after 24 hrs by UV-Vis spectrophotometric analysis. The gist of the method: as §3
Data set [31] is described as follows: Drug metabolism in RPMI media assessed as equilibrium hydrolysis constant at 100 uM. The class given is physicochemical.
The nature of data set [32]: Half-life in RPMI media at 100 uM. The class given is physicochemical.
The nature of data set [33]: Stability of the compound in aqueous solvent at 500 uM after 24 hrs in presence of H2O2 by 1H-NMR spectroscopic analysis. To be noted: buffer. The class given is physicochemical.
Data set [34] in a line: Stability of the compound in minimal essential medium assessed as compound hydrolysis at 100 uM within 24 hrs by UV-Vis spectrophotometric analysis.
Data set [35] relates to ARPE-19. Briefly: Cytoprotective activity against H2O2-induced toxicity in human ARPE19 cells up to 100 uM pretreated for 5 hrs followed by H2O2 addition after 19 hrs by CellTiter-blue assay. The class given is functional, cell-based. Summed up:
as §1

The structures appear in SMILES notation. Calls of active or inactive are those of the source. The rule behind the calls is not given here.

As for `O=Cc1ccccc1B(O)O`, the Activity entry is “Dose-dependent effect” in the data set with ARPE-19 [1] and “Non-Toxic” in the data set on ARPE-19 [2].
As for `CC1(C)OB(c2ccccc2/C=N/NC(=O)c2ccncc2)OC1(C)C`, the Stability result in data set [3] was “Stable”; in [7], “Unstable”; in data set [12] it was “Unstable”; in data set [16] it was “Stable”. For the same molecule, the Retention_time in [4] is reported as 12 min. In addition, the K in data set [5] is 1.5 ×10⁻⁵ M. For the same molecule, the Drug metabolism in data set [6] is on record as 9.9 ppm; in data set [10], 1.34 ppm; in data set [13] it was 8.79 ppm; in data set [18], “Metabolite_Notdetected”; in [20] it was 1.03 ppm. The remaining at 100 µM in data set [8] came to 9%; in data set [9], 50%; in data set [11], 36%; in [17] it was 67%; in [19], 26%; in data set [21], 65%. Besides, the figures for the Time in data set [14] and in [23] were 2 min and 13 min, respectively. For the same molecule, in data set [15], the remaining at 24 h, 100 µM turned out to be 25%. Further, the Activity entry in the data set with ARPE-19 [1] was “Dose-dependent effect”; in the data set with ARPE-19 [2] it was “Non-Toxic”. The remaining at 1 h, 500 µM in data set [22] amounted to 80%.
For the molecule `O=C(N/N=C/c1ccccc1B(O)O)c1ccncc1`, the remaining at 20 min, 100 µM in [24] was found to be 68%. In addition, the Stability result in [12] is reported as “Unstable”; in data set [16], “Stable”. Further, the remaining at 20 min, 500 µM in data set [25] stood at 84%.
Consider `O=Cc1ccccc1O` [SALICYLADEHYDE], for which, in data set [26], the Drug metabolism entry is reported as “Metabolite detected”. Besides, the Activity entry with ARPE-19 [1] was “Dose-dependent effect”; with ARPE-19 [2], “Non-Toxic”.
For the molecule `O=C(N/N=C/c1ccccc1O)c1ccncc1` [SALINAZID], the Drug metabolism result in data set [27] is reported as “Metabolite detected”. Besides, the Stability result is on record as “Stable” in data set [28], “Unstable” in data set [30], “Stable” in [33] and “Unstable” in data set [34]. Further, the Activity is 30% with ARPE-19 [29] and “Dose-dependent effect” in the data set with ARPE-19 [1]. The K in data set [31] was 5 ×10⁻⁴ M. The half-life at 100 µM in data set [32] was 2.7 h.
For the molecule `NNC(=O)c1ccncc1` [ISONIAZID], the Drug metabolism result in data set [26] is recorded as “Metabolite detected”. The result in the data set on ARPE-19 [35] was inactive. Moreover, the Activity result in the data set with ARPE-19 [2] is “Non-Toxic”.

Source of the values: ChEMBL document CHEMBL4052786, “The hydrolytic susceptibility of prochelator BSIH in aqueous solutions” (Bioorg Med Chem Lett, 2017).
